# Assay results published in paper PMC11292830 (ACS Omega, 2024).
# Bridges are numbered along the chain shown (N, C = ends). Where no end group is shown, it is not given here.
# Tests used:
# [1] = cited from earlier work
# [2] = FRET assay in solution of Cy3- and Cy5-labeled peptides; type: physicochemical; details: 100 nM Cy3-labeled plus 100 nM Cy5-labeled peptide in PBS, excitation of Cy3 at 490 nm, microplate reader, n = 3
# [3] = Differential scanning calorimetry of the oligomers; type: physicochemical; details: DSC, 10 mg/mL in 20 mM Tris-HCl pH 7.5, 100 mM NaCl, 4 to 110 °C at 1 °C/min, 3 atm, first scan
# [4] = Native mass spectrometry of oligomeric state; type: physicochemical; details: 50 mM ammonium acetate (pH 6.9), native ESI-MS, column bypassed
# In short: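 Intact-mass LC/MS on a QTof instrument fed by UHPLC, with the column bypassed to capture the full oligomer profile. Test compound was in 50 mM ammonium acetate (pH 6.9) under native conditions. Electrospray in positive ionization mode; source temperature 300 °C; ion spray voltage 5500 V. Spectra were inspected over the expected regions for larger oligomers.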
sequence,measurement,setting,value
LKKLCLKLKKLCKLAG (disulfide 5-12 (inferred)) [LK-3],molecularity of the oligomer by SEC-MALS,[1],tetramer of dimers
same,FRET efficiency,[2],0.36
same,melting temperature (Tm2),[3],63.8 °C
same,oligomeric state by native mass spectrometry,[4],prefers to form oligomers
